PubChem BioAssay
Calls of active or inactive are those of the source.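 The calls were made as follows: active = active in primary screen and both duplicates, each dropping signal beyond three positive-control SD with fluorescence still positive; inactive = the rest.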

target: Short transient receptor potential channel 6 (Mus musculus) (UniProt Q61143); assay: inhibition of mouse TRPC6 channel, confirmation, selectivity assay for TRPC4 inhibitor project, cell-based, HEK293, membrane potential dye, duplicate (AID 434948); conditions: HEK293 TRPC6, membrane potential dye fluorescence, at 10 µM, stimulated with maximal-effect acetylcholine
Procedure, shortened: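 Material – TRPC6-expressing HEK293 cells · Repeats – two replicates · Read-out basis – control-normalized integrated fluorescence ratio · Schedule – 45 min RT dye load, 110 s compound, 110 s agonist read · Reagent – acetylcholine at maximal (ECmax) concentration, added after compound · Detection – kinetic fluorescence of membrane potential dye with 5 s baseline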

Short transient receptor potential channel 6 (Mus musculus), sequence (Q61143 whole entry, looked up): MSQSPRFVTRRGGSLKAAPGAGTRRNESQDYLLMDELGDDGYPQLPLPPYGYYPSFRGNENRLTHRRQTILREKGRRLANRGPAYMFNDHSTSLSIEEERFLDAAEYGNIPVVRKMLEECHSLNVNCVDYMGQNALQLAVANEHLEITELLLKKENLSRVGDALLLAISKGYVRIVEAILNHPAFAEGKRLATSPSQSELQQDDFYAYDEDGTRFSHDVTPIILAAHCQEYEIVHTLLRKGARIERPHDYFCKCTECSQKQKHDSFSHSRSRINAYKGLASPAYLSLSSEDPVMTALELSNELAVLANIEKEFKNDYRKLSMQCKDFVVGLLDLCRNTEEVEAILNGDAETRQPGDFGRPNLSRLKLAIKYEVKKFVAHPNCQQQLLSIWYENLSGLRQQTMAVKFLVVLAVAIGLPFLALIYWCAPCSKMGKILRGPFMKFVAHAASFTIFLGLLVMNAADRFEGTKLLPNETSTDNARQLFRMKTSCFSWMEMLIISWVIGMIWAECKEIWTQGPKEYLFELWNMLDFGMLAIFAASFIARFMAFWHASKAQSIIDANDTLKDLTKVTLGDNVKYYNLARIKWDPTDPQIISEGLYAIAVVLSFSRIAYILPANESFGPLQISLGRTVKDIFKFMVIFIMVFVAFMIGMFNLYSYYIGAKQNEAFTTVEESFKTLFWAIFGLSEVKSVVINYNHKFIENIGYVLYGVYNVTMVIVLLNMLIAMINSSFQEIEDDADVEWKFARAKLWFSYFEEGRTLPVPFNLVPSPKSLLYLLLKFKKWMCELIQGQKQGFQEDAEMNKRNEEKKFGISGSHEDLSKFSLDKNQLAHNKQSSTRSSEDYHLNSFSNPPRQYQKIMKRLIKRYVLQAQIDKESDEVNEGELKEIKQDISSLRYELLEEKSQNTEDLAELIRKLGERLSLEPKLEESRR

outcome, inactive:
CCCCC(=O)NNC(=S)NC(=O)c1ccc(C)cc1
COc1cc(/C=C/C(=O)c2ccc3c(c2)OCO3)cc(Cl)c1O
CN(C)C(CNC(=O)C1CC(=O)N(Cc2ccccc2)C1)c1ccccc1 (stereo unspecified)
Cc1ccccc1OCC(=O)NNC(=S)NC(=O)c1ccco1
O=C(CCc1ccccc1)NNC(=S)NC(=O)c1ccc(Cl)cc1
CN(CCOc1ccc(Cl)cc1)CC(O)c1ccccc1 (stereo unspecified)
Cc1onc(-c2ccccc2)c1C(=O)NC(=S)NNC(=O)c1ccco1
CC(NCCC1(Cc2ccccc2Cl)CCOC(C)(C)C1)c1cccs1 (stereo unspecified)
CN(C)C(CNC(=S)Nc1ccc(F)cc1)c1cccnc1 (stereo unspecified)
O=C(COc1ccccc1)NNC(=S)NC(=O)c1ccc(Cl)cc1Cl
CCN1CCN(c2c(S(=O)(=O)c3ccc(C)c(C)c3)cnc3ccc(F)cc23)CC1
COc1ccc(C(CNC(=O)c2cccc(NS(=O)(=O)c3ccc(C)c(F)c3)c2)N(C)C)cc1 (stereo unspecified)
CCOC(=O)C1(CCOc2ccccc2)CCN(Cc2cnc(C)s2)CC1
COc1ccc(/C=C/CN2CCCC(C(=O)c3ccc(OC)c(F)c3)C2)cc1 (stereo unspecified)
O=S(=O)(c1ccc(Cl)cc1)N1CCN2CCCC2C1 (stereo unspecified)
OC(CNC1CCCc2ccccc21)COc1ccc2ccccc2c1 (stereo unspecified)
Cc1ccc2[nH]c3c(=O)n(CCc4cnc[nH]4)cnc3c2c1
Cc1ccn2cc(CCNC(=O)C3CC=CCC3C(=O)O)nc2c1 (stereo unspecified)
CCOC(=O)C1(CCOc2ccccc2)CCN(Cc2ccc(OC)c(O)c2)CC1
Cc1cc(OCCCn2ccnc2)cc(C)c1Cl
CCn1cc(CN2CCCC(C(=O)Nc3ccc(-c4nc5ccccc5[nH]4)cc3)C2)c(C)n1 (stereo unspecified)
